Reference: ChEMBL document CHEMBL2407079, “Potent DGAT1 Inhibitors in the Benzimidazole Class with a Pyridyl-oxy-cyclohexanecarboxylic Acid Moiety” (ACS Med Chem Lett, 2013)
pIC50: −log10 of the molar value. Calls of active or inactive are those of the source. No cut-off for these calls is given here.

Columns and labels:
Mus musculus = assay: Reduction in triglyceride excursion in mouse at 3 mg/kg, po by lipid tolerance test; assay type: functional; parameters: scale not given: the % may be the effect or the level left
Canis familiaris = assay: Reduction in triglyceride excursion in dog at 3 mg/kg, po administered 1 hr prior lipid-challenge measured up to 24 hrs by lipid tolerance test; assay type: functional, organism-based; parameters: dose 3 mg/kg; details: Canis lupus familiaris
Summary of the method: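 Dog lipid tolerance test. Oral dose of 3 mg/kg in 0.5% methyl cellulose; lipid challenge 1 h after dosing; triglyceride excursion compared with a vehicle group over time; plasma drug levels sampled from 0 to 24 h.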

[1] = Ratio of drug uptake in ileum to blood of mouse at 3 mg/kg, po at 2 to 25 hrs; assay type: ADME, organism-based; parameters: dose 3 mg/kg, route oral
Summary of the method: (§1)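 Mice dosed orally at 3 mg/kg within a repeat lipid tolerance test. Drug levels (μM) measured in blood and in intestinal segments (duodenum, jejunum, ileum) at 2, 5 and 25 h after dosing. Tissue-to-blood ratio taken from the segment and blood concentrations at each time point.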

[2] = Ratio of drug uptake in jejunum to blood of mouse at 3 mg/kg, po at 2 to 25 hrs; assay type: ADME, organism-based; parameters: dose 3 mg/kg, route oral; summary of the method: as §1
[3] = Ratio of drug uptake in duodenum to blood of mouse at 3 mg/kg, po at 2 to 25 hrs; assay type: ADME, organism-based; parameters: dose 3 mg/kg, route oral; summary of the method: as §1
[4] = Biodistribution in mouse ileum at 3 mg/kg, po at 25 hrs; assay type: ADME, organism-based; parameters: dose 3 mg/kg, route oral; details: read-out: Drug uptake
Summary of the method: (§2)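 Mice, single oral dose of 3 mg/kg. Drug concentration (μM) determined in blood and in duodenum, jejunum and ileum segments at 2, 5 and 25 h.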

[5] = Biodistribution in mouse ileum at 3 mg/kg, po at 5 hrs; assay type: ADME, organism-based; parameters: dose 3 mg/kg, route oral; details: read-out: Drug uptake; summary of the method: as §2
[6] = Biodistribution in mouse ileum at 3 mg/kg, po at 2 hrs; assay type: ADME, organism-based; parameters: dose 3 mg/kg, route oral; details: read-out: Drug uptake; summary of the method: as §2
[7] = Biodistribution in mouse jejunum at 3 mg/kg, po at 25 hrs; assay type: ADME, organism-based; parameters: dose 3 mg/kg, route oral; details: read-out: Drug uptake; summary of the method: as §2
[8] = Biodistribution in mouse jejunum at 3 mg/kg, po at 5 hrs; assay type: ADME, organism-based; parameters: dose 3 mg/kg, route oral; details: read-out: Drug uptake; summary of the method: as §2
[9] = Biodistribution in mouse jejunum at 3 mg/kg, po at 2 hrs; assay type: ADME, organism-based; parameters: dose 3 mg/kg, route oral; details: read-out: Drug uptake; summary of the method: as §2
[10] = Biodistribution in mouse duodenum at 3 mg/kg, po at 25 hrs; assay type: ADME, organism-based; parameters: dose 3 mg/kg, route oral; details: read-out: Drug uptake; summary of the method: as §2
[11] = Biodistribution in mouse duodenum at 3 mg/kg, po at 5 hrs; assay type: ADME, organism-based; parameters: dose 3 mg/kg, route oral; details: read-out: Drug uptake; summary of the method: as §2
[12] = Biodistribution in mouse blood at 3 mg/kg, po at 25 hrs; assay type: ADME, organism-based; parameters: dose 3 mg/kg, route oral; details: whole blood, read-out: Drug uptake; summary of the method: as §2
[13] = Biodistribution in mouse duodenum at 3 mg/kg, po at 2 hrs; assay type: ADME, organism-based; parameters: dose 3 mg/kg, route oral; details: read-out: Drug uptake; summary of the method: as §2
[14] = Biodistribution in mouse blood at 3 mg/kg, po at 5 hrs; assay type: ADME, organism-based; parameters: dose 3 mg/kg, route oral; details: whole blood, read-out: Drug uptake; summary of the method: as §2
[15] = Biodistribution in mouse blood at 3 mg/kg, po at 2 hrs; assay type: ADME, organism-based; parameters: dose 3 mg/kg, route oral; details: whole blood, read-out: Drug uptake; summary of the method: as §2
[16] = biological target: T1, Diacylglycerol O-acyltransferase 1 (Mus musculus, UniProt Q9Z2A7); assay: Inhibition of mouse DGAT1
T1 sequence (Q9Z2A7 whole entry): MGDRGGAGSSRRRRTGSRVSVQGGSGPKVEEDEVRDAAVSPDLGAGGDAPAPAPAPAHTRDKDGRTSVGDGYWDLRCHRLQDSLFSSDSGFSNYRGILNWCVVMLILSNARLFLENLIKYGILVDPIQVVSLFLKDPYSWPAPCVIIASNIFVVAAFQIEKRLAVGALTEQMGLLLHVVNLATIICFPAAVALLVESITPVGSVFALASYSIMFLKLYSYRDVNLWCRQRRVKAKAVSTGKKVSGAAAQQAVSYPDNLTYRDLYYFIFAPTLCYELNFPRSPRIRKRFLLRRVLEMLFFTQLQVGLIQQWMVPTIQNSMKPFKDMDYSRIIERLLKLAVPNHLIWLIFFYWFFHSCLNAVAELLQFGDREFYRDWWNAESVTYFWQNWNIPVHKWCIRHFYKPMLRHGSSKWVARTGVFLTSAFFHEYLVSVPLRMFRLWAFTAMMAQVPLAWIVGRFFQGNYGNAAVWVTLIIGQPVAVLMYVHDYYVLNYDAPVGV

[17] = biological target: T2, Diacylglycerol O-acyltransferase 1 (Homo sapiens, UniProt O75907); assay: Inhibition of human DGAT1
T2 sequence (O75907 whole entry): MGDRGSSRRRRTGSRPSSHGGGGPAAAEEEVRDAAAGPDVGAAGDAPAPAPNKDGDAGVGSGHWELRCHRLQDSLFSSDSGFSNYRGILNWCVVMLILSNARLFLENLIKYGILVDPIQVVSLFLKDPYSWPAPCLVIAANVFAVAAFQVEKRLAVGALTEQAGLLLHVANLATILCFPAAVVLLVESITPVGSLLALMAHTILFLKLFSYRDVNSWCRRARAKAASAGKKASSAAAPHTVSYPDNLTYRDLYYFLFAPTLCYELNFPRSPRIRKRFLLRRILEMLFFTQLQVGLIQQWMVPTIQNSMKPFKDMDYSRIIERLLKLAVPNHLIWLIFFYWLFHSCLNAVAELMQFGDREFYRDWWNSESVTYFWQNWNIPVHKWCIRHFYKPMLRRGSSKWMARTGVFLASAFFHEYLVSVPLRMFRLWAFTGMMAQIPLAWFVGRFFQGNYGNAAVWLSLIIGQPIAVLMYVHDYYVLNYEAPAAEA

Structure (SMILES) | Activity (Mus musculus) [%] | Activity (Canis familiaris) | Kp [1] | Kp [2] | Kp [3] | concentration at 25 h [4] [nM] | concentration at 5 h [5] [nM] | concentration at 2 h [6] [nM] | concentration at 25 h [7] [nM] | concentration at 5 h [8] [nM] | concentration at 2 h [9] [nM] | concentration at 25 h [10] [nM] | concentration at 5 h [11] [nM] | concentration at 25 h [12] [nM] | concentration at 2 h [13] [nM] | concentration at 5 h [14] [nM] | concentration at 2 h [15] [nM] | pIC50 [16] | pIC50 [17]
O=C(O)[C@H]1CC[C@@H](Oc2ccc(-c3ccc(-c4nc5cc(F)ccc5[nH]4)cn3)cn2)CC1 | 72 | Active |  |  |  |  |  |  |  |  |  |  |  |  |  |  |  |  | 
O=C(O)[C@H]1CC[C@@H](Oc2ccc(-c3ccc(-c4nc5ccccc5[nH]4)cn3)cn2)CC1 | 95 |  | > 30 | > 30 | > 30 | 620 | 1720 | 3890 | 3060 | 6010 | 5510 | 1760 | 8760 | 10 | 8320 | 51 | 114 | 8.09 | 8.40
